≈ marks a conversion by molar mass, not a printed value. Calls of active or inactive are those of the source. No cut-off for these calls is given here.
Tests used:
[1] = Retention time of the compound by HPLC method; format: physicochemical
Pseudomonas aeruginosa [2] = experiment: Antibacterial activity against Pseudomonas aeruginosa PAO1 after 20 hrs by microdilution method; format: functional; conditions: PAO1, 20 h
Procedure, shortened: (§1)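 Incubated ~20 h at 37°C, then read at 630 nm. MIC is the lowest concentration with no detectable growth. Daptomycin assays had 2 mM Ca²⁺ added to the medium. Repeated several times by different investigators.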

[3] = Therapeutic index, ratio of HC50 for human RBC to MIC for methicillin-resistant Staphylococcus aureus USA300; conditions: human red blood cells, read-out: TI
Procedure, shortened: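 Supernatant hemoglobin read at 545 nm; 1% Triton X-100 = 100% lysis, untreated = 0%. HL50 divided by USA300 MIC gives the selectivity index.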

[4] = Hemolytic activity against human RBC after 1 hr; format: ADME, cell-based, Erythrocyte; conditions: human red blood cells
Procedure, shortened: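 Human red blood cells were washed three times in normal saline (800 g, 10 min) and made up as a 2% suspension. After centrifugation, supernatant absorbance was read at 545 nm. Lysis was set at 100% for 1% Triton X-100 and 0% for untreated cells; HL50 is the 50% hemolytic concentration.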

Klebsiella pneumoniae = experiment: Antibacterial activity against Klebsiella pneumoniae ATCC 13883 after 20 hrs by microdilution method; format: functional; conditions: ATCC 13883, 20 h; procedure, shortened: as §1
Staphylococcus aureus [5] = experiment: Antibacterial activity against methicillin-resistant Staphylococcus aureus USA300 after 20 hrs by microdilution method; format: functional; conditions: USA300, 20 h
Procedure, shortened: (§2)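 MIC = lowest concentration with no detectable growth. pH series run at pH 6.8, 7.4 and 8.0. Daptomycin wells carried 2 mM Ca²⁺. Repeated by different investigators on different dates.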

Escherichia coli [6] = experiment: Antibacterial activity against Escherichia coli ATCC 25922 after 20 hrs by microdilution method; format: functional; conditions: ATCC 25922, 20 h; procedure, shortened: as §1
Staphylococcus aureus [7] = experiment: Antibacterial activity against Staphylococcus aureus UAMS-1 after 20 hrs by microdilution method; format: functional; conditions: UAMS-1, 20 h; procedure, shortened: as §1
Staphylococcus aureus [8] = experiment: Antibacterial activity against Staphylococcus aureus Mu50 after 20 hrs by microdilution method; format: functional; conditions: Mu50, 20 h; procedure, shortened: as §1
Staphylococcus aureus [9] = experiment: Antibacterial activity against Staphylococcus aureus USA400 after 20 hrs by microdilution method; format: functional; conditions: USA400, 20 h; procedure, shortened: as §1
Staphylococcus aureus [10] = experiment: Induction of membrane damage in methicillin-resistant Staphylococcus aureus USA300 measured for 90 mins by propidium iodide staining based fluorescence spectroscopic analysis; format: functional
Staphylococcus aureus [11] = experiment: Antibacterial activity against Staphylococcus aureus USA200 after 20 hrs by microdilution method; format: functional; conditions: USA200, 20 h; procedure, shortened: as §1
Staphylococcus aureus [12] = experiment: Ratio of MIC for methicillin-resistant Staphylococcus aureus USA300 in presence of 100 mM NaCl to MIC for methicillin-resistant Staphylococcus aureus USA300 in absence of 100 mM NaCl; format: functional
Procedure, shortened: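 Broth microdilution MIC against S. aureus USA300 in TSB with and without 100 mM NaCl. Inoculum 10⁶ CFU/mL exponential-phase cells, ~20 h at 37°C, OD630 read-out, no-growth endpoint. Ratio of MIC with salt to MIC without salt.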

Staphylococcus aureus [13] = experiment: Antibacterial activity against Staphylococcus aureus Newman after 20 hrs by microdilution method; format: functional; procedure, shortened: as §1
Pseudomonas aeruginosa [14] = experiment: Antibacterial activity against Pseudomonas aeruginosa PAO1 after overnight incubation by broth microdilution method; format: functional
Staphylococcus aureus [15] = experiment: Antibacterial activity against methicillin-resistant Staphylococcus aureus USA300 LAC after overnight incubation by broth microdilution method; format: functional; procedure, shortened: as §2
Escherichia coli [16] = experiment: Antibacterial activity against Escherichia coli K-12 after overnight incubation by broth microdilution method; format: functional
Staphylococcus aureus [17] = experiment: Induction of membrane damage in methicillin-resistant Staphylococcus aureus USA300 measured up to 90 mins by propidium iodide staining based fluorescence spectroscopic analysis
Staphylococcus aureus [18] = experiment: Antibacterial activity against methicillin-resistant Staphylococcus aureus USA300 after 20 hrs at pH 6.8 to 8 by microdilution method; format: functional; procedure, shortened: as §2
Staphylococcus aureus [19] = experiment: Inhibition of methicillin-resistant Staphylococcus aureus USA300 preformed biofilms after 24 hrs by XTT assay; format: functional
Procedure, shortened: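 USA300 biofilms formed for 24 h on polystyrene wells, washed, then treated with compounds for 24 h. Remaining biofilm quantified by XTT reduction (2 h, 37°C, absorbance 450 nm, medium-plus-XTT blank). Compared with untreated control.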

Staphylococcus aureus [20] = experiment: Inhibition of surface attachment by methicillin-resistant Staphylococcus aureus USA300 assessed as reduction in biofilm formation after 4 hrs by XTT assay; format: functional

With `Cl.Clc1cccc(Cl)c1C(c1c[nH]c2ccc(C3=NCCN3)cc12)c1c[nH]c2ccc(C3=NCCN3)cc12` the Retention_time [1] was 10.537 min, the MIC (Pseudomonas aeruginosa [2]) was > 50 µM and the selectivity ratio [3] was > 48. The HC50 at 1 h [4] was > 600 µM, the MIC (Klebsiella pneumoniae) was > 50 µM and the MIC (Staphylococcus aureus [5]) was 12.5 µM. For the same molecule, the MIC (Escherichia coli [6]) was > 50 µM.
For `CCCCCCCCCC(=O)N[C@@H](Cc1c[nH]c2ccccc12)C(=O)N[C@@H](CC(N)=O)C(=O)N[C@@H](CC(=O)O)C(=O)N[C@@H]1C(=O)NCC(=O)N[C@@H](CCCN)C(=O)N[C@@H](CC(=O)O)C(=O)N[C@H](C)C(=O)N[C@@H](CC(=O)O)C(=O)NCC(=O)N[C@H](CO)C(=O)N[C@@H]([C@H](C)CC(=O)O)C(=O)N[C@@H](CC(=O)c2ccccc2N)C(=O)O[C@@H]1C` [DAPTOMYCIN], the MIC (Staphylococcus aureus [7]) was > 12.5 µM, the MIC (Staphylococcus aureus [8]) was 3.1 µM (≈ 5.02 µg/mL) and the MIC (Staphylococcus aureus [9]) was 0.78 µM (≈ 1.26 µg/mL). The MIC (Staphylococcus aureus [5]) was 0.78 µM (≈ 1.26 µg/mL), the Activity (Staphylococcus aureus [10]) was “Active” and the MIC (Staphylococcus aureus [11]) was 0.78 µM (≈ 1.26 µg/mL).
For `CS(=O)(=O)O.CS(=O)(=O)O.NCc1ccc2c(C3(c4c[nH]c5cc(CN)ccc45)CCCCC3)c[nH]c2c1`, the Retention_time [1] was 10.788 min, the MIC (Pseudomonas aeruginosa [2]) was > 50 µM and the selectivity ratio [3] was 12 to 24. The HC50 at 1 h [4] was 75 to 150 µM, the MIC (Klebsiella pneumoniae) was > 50 µM and the MIC (Staphylococcus aureus [5]) was 6.2 to 12.5 µM. The MIC (Escherichia coli [6]) was > 50 µM.
With `CS(=O)(=O)O.CS(=O)(=O)O.Clc1cccc(Cl)c1C(c1c[nH]c2cc(C3=NCCN3)ccc12)c1c[nH]c2cc(C3=NCCN3)ccc12` the Ratio (Staphylococcus aureus [12]) was “<=2”, the Retention_time [1] was 10.973 min and the MIC (Staphylococcus aureus [13]) was 12.5 µM. The MIC (Staphylococcus aureus [7]) was > 25 µM, the MIC (Pseudomonas aeruginosa [2]) was > 50 µM and the MIC (Staphylococcus aureus [8]) was > 25 µM. It also gave an MIC (Staphylococcus aureus [9]) of 12.5 µM, a selectivity ratio [3] of 24 to 48 and an HC50 at 1 h [4] of 300 µM. For the same molecule, the MIC (Klebsiella pneumoniae) was > 50 µM, the MIC (Staphylococcus aureus [5]) was 6.2 to 12.5 µM and the Activity (Staphylococcus aureus [10]) was “Active”. The MIC (Escherichia coli [6]) was > 50 µM and the MIC (Staphylococcus aureus [11]) was 12.5 µM.
For `CS(=O)(=O)O.CS(=O)(=O)O.c1cc2c(C3(c4c[nH]c5cc(C6=NCCN6)ccc45)CCCCC3)c[nH]c2cc1C1=NCCN1`, the Ratio (Staphylococcus aureus [12]) was “<=2”, the Retention_time [1] was 11.276 min and the MIC (Staphylococcus aureus [13]) was 6.2 µM. The MIC (Staphylococcus aureus [7]) was 25 µM, the MIC (Pseudomonas aeruginosa [2]) was > 50 µM and the MIC (Staphylococcus aureus [8]) was 6.2 µM. It also gave an MIC (Staphylococcus aureus [9]) of 6.2 µM, an MIC (Pseudomonas aeruginosa [14]) of 100 µM and a selectivity ratio [3] of 24 to 48. For the same molecule, the HC50 at 1 h [4] was 150 to 300 µM, the MIC (Klebsiella pneumoniae) was > 50 µM and the MIC (Staphylococcus aureus [5]) was 6.2 µM. The MIC (Staphylococcus aureus [15]) was 6.2 µM, the Activity (Staphylococcus aureus [10]) was “Active” and the MIC (Escherichia coli [6]) was > 50 µM. For the same molecule, the MIC (Escherichia coli [16]) was > 200 µM and the MIC (Staphylococcus aureus [11]) was 6.2 µM.
With `CS(=O)(=O)O.CS(=O)(=O)O.c1cc2c(Cc3c[nH]c4cc(C5=NCCN5)ccc34)c[nH]c2cc1C1=NCCN1` the Retention_time [1] was 9.215 min, the MIC (Pseudomonas aeruginosa [2]) was > 50 µM and the selectivity ratio [3] was 26. For the same molecule, the HC50 at 1 h [4] was 1300 µM, the MIC (Klebsiella pneumoniae) was > 50 µM and the MIC (Staphylococcus aureus [5]) was 50 µM. The MIC (Escherichia coli [6]) was > 50 µM.
For `CCCC(CCC)(c1c[nH]c2cc(C3=NCCN3)ccc12)c1c[nH]c2cc(C3=NCCN3)ccc12.CS(=O)(=O)O.CS(=O)(=O)O`, the Ratio (Staphylococcus aureus [12]) was “<=2”, the Retention_time [1] was 12.102 min and the MIC (Staphylococcus aureus [13]) was 3.1 µM. The MIC (Staphylococcus aureus [7]) was 12.5 to 25 µM, the Activity (Staphylococcus aureus [17]) was “Active” and the MIC (Pseudomonas aeruginosa [2]) was > 50 µM. The MIC (Staphylococcus aureus [8]) was 3.1 µM, the MIC (Staphylococcus aureus [9]) was 3.1 µM and the Activity (Staphylococcus aureus [18]) was “Active”. The “inhibition (INH)” value (Staphylococcus aureus [19]) was 50%, the selectivity ratio [3] was 48 to 96 and the HC50 at 1 h [4] was 150 µM. The MIC (Klebsiella pneumoniae) was > 50 µM, the MIC (Staphylococcus aureus [5]) was 1.6 to 3.1 µM and the MIC (Escherichia coli [6]) was > 50 µM. For the same molecule, the “inhibition (INH)” value (Staphylococcus aureus [20]) was 40% and the MIC (Staphylococcus aureus [11]) was < 1.5 µM.
For `Brc1cccc(Br)c1C(c1c[nH]c2cc(C3=NCCN3)ccc12)c1c[nH]c2cc(C3=NCCN3)ccc12.CS(=O)(=O)O.CS(=O)(=O)O`, the Retention_time [1] was 11.159 min, the MIC (Staphylococcus aureus [13]) was 3.1 to 6.2 µM and the MIC (Staphylococcus aureus [7]) was 6.2 µM. The MIC (Pseudomonas aeruginosa [2]) was > 50 µM, the MIC (Staphylococcus aureus [8]) was 6.2 µM and the MIC (Staphylococcus aureus [9]) was 3.1 µM. The selectivity ratio [3] was 24 to 48, the HC50 at 1 h [4] was 150 µM and the MIC (Klebsiella pneumoniae) was > 50 µM. For the same molecule, the MIC (Staphylococcus aureus [5]) was 3.1 to 12.5 µM, the Activity (Staphylococcus aureus [10]) was “Active” and the MIC (Escherichia coli [6]) was > 50 µM. The MIC (Staphylococcus aureus [11]) was 3.1 µM.

From ChEMBL document CHEMBL3875203, “Small molecule mimics of DFTamP1, a database designed anti-Staphylococcal peptide” (Bioorg Med Chem, 2017)
